Data on three compounds can be found in ChEMBL document CHEMBL2046332, “Substrate analog studies of the ω-regiospecificity of Mycobacterium tuberculosis cholesterol metabolizing cytochrome P450 enzymes CYP124A1, CYP125A1 and CYP142A1” (Bioorg Med Chem, 2012).

Activity calls are given as the source filed them. The calls are words filed in the database; no cut-off is given here.

Data set [1] concerns the target T1, Steroid C26-monooxygenase (Mycobacterium tuberculosis, UniProt P9WPP1).
T1 sequence (P9WPP1 whole entry): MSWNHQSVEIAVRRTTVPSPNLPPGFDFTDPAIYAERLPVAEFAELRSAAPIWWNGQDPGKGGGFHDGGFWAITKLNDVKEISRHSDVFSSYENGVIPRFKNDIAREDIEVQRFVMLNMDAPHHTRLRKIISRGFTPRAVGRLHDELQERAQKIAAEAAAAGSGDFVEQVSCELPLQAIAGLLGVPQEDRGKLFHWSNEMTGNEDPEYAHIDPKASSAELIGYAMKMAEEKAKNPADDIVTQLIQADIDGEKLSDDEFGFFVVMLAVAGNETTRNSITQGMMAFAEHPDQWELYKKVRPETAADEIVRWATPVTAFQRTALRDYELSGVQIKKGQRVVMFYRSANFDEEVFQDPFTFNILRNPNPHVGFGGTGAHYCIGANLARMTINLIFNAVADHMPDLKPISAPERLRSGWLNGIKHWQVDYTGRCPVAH
The experiment in a line: Activity of Mycobacterium tuberculosis CYP125A1 assessed as apparent turnover number at 50 uM incubated for 1 hr at 25 degC by GC-MS method. Summed up:
(§1)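 Each P450 (250 nM) was incubated with 50 μM substrate, 5 μg catalase, 50 μg/mL ferredoxin, 0.16 U/mL ferredoxin-NADP+ reductase, and an NADPH-regenerating system (1 mM glucose-6-phosphate, 2.4 U/mL G6P dehydrogenase, 5 mM MgCl2, 800 μM NADP+). Buffer was 50 mM potassium phosphate pH 7.5, 25 °C, 1 h. Quenched with HCl, extracted into hexanes, TMS-derivatised, GC-MS. Controls lacked P450 or NADPH.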

Data set [2] deals with Mycobacterium tuberculosis. Description: Binding affinity to Mycobacterium tuberculosis CYP124A1 assessed as type 1 binding mode at 0.05 to 0.2 uM by UV-visible spectrophotometry. The gist of the method: (§2)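 Spectral titration of each P450 with steroid solubilised in methyl β-cyclodextrin. Ligand-induced low-spin/high-spin shifts were followed in the Soret region and at ~650 nm to assign binding type. Absolute spectra of the P450–steroid complexes were also examined.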

In data set [3] the target is T1, Steroid C26-monooxygenase. Description: Binding affinity to Mycobacterium tuberculosis CYP125A1 assessed as type 1a binding mode at > 0.05 to 0.2 uM by UV-visible spectrophotometry. Summed up: as §2
Data set [4] concerns Mycobacterium tuberculosis. Description: Binding affinity to Mycobacterium tuberculosis CYP142A1 assessed as type 1 binding mode at 0.05 to 0.2 uM by UV-visible spectrophotometry. Summed up: as §2
Data set [5] deals with Mycobacterium tuberculosis. The experiment in a line: Activity of Mycobacterium tuberculosis CYP142A1 assessed as relative apparent turnover number at 50 uM incubated for 1 hr at 25 degC by GC-MS method relative to cholesterol.
For data set [6], the target named is T1, Steroid C26-monooxygenase. The experiment in a line: Activity of Mycobacterium tuberculosis CYP125A1 assessed as relative apparent turnover number at 50 uM incubated for 1 hr at 25 degC by GC-MS method relative to cholesterol.
Data set [7] concerns Mycobacterium tuberculosis. The experiment in a line: Activity of Mycobacterium tuberculosis CYP124A1 assessed as apparent turnover number at 50 uM incubated for 1 hr at 25 degC by GC-MS method. Summed up:
as §1

Data set [8] relates to Mycobacterium tuberculosis. The experiment in a line: Activity of Mycobacterium tuberculosis CYP142A1 assessed as apparent turnover number at 50 uM incubated for 1 hr at 25 degC by GC-MS method. The gist of the method:
as §1

Data set [9] concerns Mycobacterium tuberculosis. Description: Activity of Mycobacterium tuberculosis CYP124A1 assessed as relative apparent turnover number at 50 uM incubated for 1 hr at 25 degC by GC-MS method relative to cholesterol.
Data set [10] concerns the target T1, Steroid C26-monooxygenase. The experiment in a line: Binding affinity to Mycobacterium tuberculosis CYP125A1 by UV-visible spectrophotometry. As to conditions: read-out: Kd(app). The gist of the method: as §2
Data set [11] can be described thus: Binding affinity to Mycobacterium tuberculosis CYP124A1 by UV-visible spectrophotometry. As to conditions: read-out: Kd(app). Summed up:
as §2

Data set [12] relates to Mycobacterium tuberculosis. The experiment in a line: Time dependent inhibition of Mycobacterium tuberculosis CYP124A1 at 50 uM incubated up to 3 hrs by HPLC. The gist of the method: (§3)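 P450 (5 μM) was pre-incubated with 50 μM test sterol in 50 mM potassium phosphate pH 7.5 with ferredoxin, reductase, catalase and NADPH-regenerating system. Controls received MβCD vehicle only. Aliquots taken over time were diluted twenty-fold into buffer with 50 μM cholest-4-en-3-one, spinach ferredoxin, reductase and 1 mM NADPH, run 10 min at 25 °C, and analysed by HPLC. Residual activity = % of control.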

Data set [13] addresses T1, Steroid C26-monooxygenase. The experiment in a line: Binding affinity to Mycobacterium tuberculosis CYP125A1 assessed as type 1 binding mode at 0.05 to 0.2 uM by UV-visible spectrophotometry. The gist of the method: as §2
Data set [14] concerns Mycobacterium tuberculosis. Description: Time dependent inhibition of Mycobacterium tuberculosis CYP142A1 at 50 uM incubated up to 3 hrs by HPLC. The gist of the method: as §3
The nature of data set [15]: Binding affinity to Mycobacterium tuberculosis CYP142A1 by UV-visible spectrophotometry. Particulars: read-out: Kd(app). Summed up:
as §2

In data set [16] the test system is Mycobacterium tuberculosis. The experiment in a line: Binding affinity to Mycobacterium tuberculosis CYP124A1 assessed as type 1a binding mode at > 0.05 to 0.2 uM by UV-visible spectrophotometry. Summed up:
as §2

In the case of `C=C(C)CCC[C@@H](C)[C@H]1CC[C@H]2[C@@H]3CC=C4C[C@@H](O)CC[C@]4(C)[C@H]3CC[C@]12C`, the “Kcat(app)” value is 0.178 s⁻¹ in data set [1], 0.00667 s⁻¹ in [7] and 0.0183 s⁻¹ in [8]. The result in [2] and in data set [4] was Active. Also, the Activity entry was “Active” in data set [3], 6.7% in data set [5], 37% in data set [6] and 26.2% in data set [9]. The Kd in data set [10] stood at 0.25 µM; in [11] it was 0.15 µM.
`C=CCCC[C@@H](C)[C@H]1CC[C@H]2[C@@H]3CC=C4C[C@@H](O)CC[C@]4(C)[C@H]3CC[C@]12C`: the “Kcat(app)” value in data set [1] was found to be 0.0367 s⁻¹; in data set [7], 0.0005 s⁻¹; in [8] it was 0.0183 s⁻¹. Further, the inhibition result in data set [12] and in data set [14] was “inactive” throughout. For the same compound, the result in [2] and in data set [4] was Active. Besides, the Activity in data set [5] was 6.7%; in data set [6], 8%; in [13] it was “Active”; in data set [9], 1.9%.
For `CC=C(C)CCC[C@@H](C)[C@H]1CC[C@H]2[C@@H]3CC=C4C[C@@H](O)CC[C@]4(C)[C@H]3CC[C@]12C` (mixture of isomers), the “Kcat(app)” value in data set [1] was 0.135 s⁻¹; in data set [7] it was 0.005 s⁻¹. Moreover, the result in data set [2], in [4] and in [16] was Active. Also, the Activity in [6] was 29.9%; in data set [13], “Active”; in [9] it was 22.4%. In addition, the Kd stood at 0.16 µM in [15] and 0.45 µM in data set [10].
